In the library only some 2.5% were active in any assay of this set; here they are far more common.
TDP2 absorb = blocks human TDP2 phosphodiesterase activity | hit rate 0.34% among 370,000 | AID 720702 | recombinant TDP2, T5PNP hydrolysis, p-nitrophenol absorbance 415 nm | inhibition, % at 12.8 µM;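 active = inhibition above the mean of all tested compounds plus 3 SD, set per campaign, cut at about 25% in these data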;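 also: 0% = DMSO with enzyme and 100% = buffer with substrate but no TDP2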
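Read-out basis: percent inhibition. System: recombinant human TDP2. Buffer or medium: Mg2+-containing Tris-HCl buffer, pH 7.5. Repeats: single replicate. Timing: reaction 2 h, 37 °C. Benchmarks: high control without enzyme, low control DMSO plus TDP2. Probe or stimulus: 5 mM T5PNP. Doses: 12.8 µM only. Measured by: epi absorbance of p-nitrophenol freed from T5PNP by hydrolysis.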
GSTO1 inh = blocks human GSTO1 in RBBP9 counter-screen; hit rate 1.1% among 300,000; P78417; recombinant GSTO1, activity-based probe fluorescence polarization; inhibition, % at 5.96 µM;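 active = inhibition above the campaign mean inhibition plus 3 SD, cut at about 35% in these data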;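 also: 0% = GSTO1-1 with DMSO and 100% = wells lacking GSTO1-1 enzyme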
Target sequence (P78417 whole entry, looked up): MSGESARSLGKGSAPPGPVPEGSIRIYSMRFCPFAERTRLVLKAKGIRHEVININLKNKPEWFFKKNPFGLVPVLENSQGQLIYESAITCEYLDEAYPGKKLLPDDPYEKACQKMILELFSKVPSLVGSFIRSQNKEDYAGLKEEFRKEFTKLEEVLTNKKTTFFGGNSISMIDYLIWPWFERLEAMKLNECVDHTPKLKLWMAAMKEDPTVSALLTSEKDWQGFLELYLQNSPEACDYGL
PAD4 inh = PAD4 (human) enzyme inhibition. hit rate 0.41% among 330,000. Q9UM07. recombinant PAD4, RCA probe fluorescence polarization. AID 485272. inhibition, % at 6.36 µM;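 active = percent inhibition above a cutoff equal to the mean of all tested compounds plus 3 SD, cut at about 15% in these data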;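 also: 0% = PAD4 with RCA probe and DMSO and 100% = probe without PAD4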
PRMT1 inh = blocks human protein arginine methyltransferase 1; inhibition, % at 2.79 µM; recombinant PRMT1, activity-based probe fluorescence polarization; Q99873; hit rate 1.3% among 370,000; AID 652257;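 active = inhibition above about 21% made by adding two undisclosed values, limit read from the data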
Target sequence (Q99873 whole entry, looked up): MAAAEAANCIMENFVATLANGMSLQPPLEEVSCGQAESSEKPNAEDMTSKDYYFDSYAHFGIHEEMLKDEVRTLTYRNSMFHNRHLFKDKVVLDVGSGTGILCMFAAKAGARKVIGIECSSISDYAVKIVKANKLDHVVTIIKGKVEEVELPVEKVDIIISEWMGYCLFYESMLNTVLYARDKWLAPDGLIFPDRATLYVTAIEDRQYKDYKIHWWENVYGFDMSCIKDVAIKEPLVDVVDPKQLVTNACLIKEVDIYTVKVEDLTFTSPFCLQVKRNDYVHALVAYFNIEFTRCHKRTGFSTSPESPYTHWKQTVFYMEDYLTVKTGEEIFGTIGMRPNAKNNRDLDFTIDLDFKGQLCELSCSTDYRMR
CTSL1 counter = counter-screen for PFM18AAP inhibitors: inhibitors of F. hepatica cathepsin L1; recombinant F. hepatica cathepsin L1, Z-Leu-Arg-MCA fluorescence; AID 1906; inhibition, % at 5.96 µM; hit rate 0.49% among 300,000;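 active = inhibition above the mean of all tested compounds plus 3 SD, set per screening campaign, cut at about 17% in these data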;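 also: 0% = plate median of test compound wells and 100% = 1 µM Z-Phe-Ala-diazomethylketone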
PRMT1 inh conf = confirmation of human PRMT1 inhibitors; recombinant His-PRMT1, activity-based probe fluorescence polarization; shares compounds with PRMT1 inh; inhibition, % at 2.79 µM; hit rate 42% among 3,300;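 active = mean inhibition across replicates above the hit cutoff derived for the earlier primary screen, cut at about 22% in these data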
* = called active by the depositor.

For S=C(N/N=C/c1ccco1)NC1CC2CCC1C2 (centres undefined) the results were TDP2 absorb 1, GSTO1 inh -6, PAD4 inh -1, PRMT1 inh 27*, CTSL1 counter -4 and PRMT1 inh conf 3.
Screening CCOC(=O)C1Nc2ccc(OC(F)(F)F)cc2C2C=CCC12 (centres undefined) returned TDP2 absorb -1, GSTO1 inh 5, PAD4 inh -5, PRMT1 inh 13 and CTSL1 counter -3.
Screening O=C(NC1CCN(Cc2ccccc2)CC1)c1cccc(S(=O)(=O)Nc2ccc(SC(F)F)cc2)c1 returned TDP2 absorb 0, PAD4 inh 7, PRMT1 inh 41* and PRMT1 inh conf 58*.
`COc1cccc(CNC(=O)C[C@H]2CC[C@H]3[C@@H](COc4ccc(NC(=O)c5cccs5)cc4C(=O)N3C)O2)c1` gave TDP2 absorb -1 and PRMT1 inh -1.
Screening Cc1ccc(-c2csc(N)n2)s1 returned TDP2 absorb -25, GSTO1 inh 12, PAD4 inh 2, PRMT1 inh 76*, CTSL1 counter -1 and PRMT1 inh conf 28*.
Screening COc1cc(NC(=O)CSc2nc(C)cc(=O)[nH]2)cc(OC)c1 returned TDP2 absorb 0 and PRMT1 inh -1.
Screening C=CCN(CC#Cc1ccccc1)Cc1ccc(OC)cc1 returned TDP2 absorb 4 and PRMT1 inh 0.
Screening CCN=c1scc(-c2ccco2)n1/N=C/c1ccc(O)cc1 returned TDP2 absorb -9, GSTO1 inh -2, PAD4 inh -1, PRMT1 inh 7 and CTSL1 counter 2.
Screening CCOc1ccc(N=CC2=C(O)CC(c3ccco3)CC2=O)cc1 (centres undefined) returned TDP2 absorb 12, GSTO1 inh 3, PAD4 inh -6, PRMT1 inh -1 and CTSL1 counter 4.
For C/C(=N\NC(=O)C1CC1)c1cccc(NC(=O)c2cccc(Cl)c2)c1 the results were GSTO1 inh -5, PAD4 inh -7 and CTSL1 counter -1.
CCOC(=O)[C@@]12CCCC=C1N(CCc1ccc(Cl)cc1)C(=O)[C@H]2CC(=O)NCc1cccc2ccccc12 was read as TDP2 absorb 1 and PRMT1 inh -5.
`CCOC(=O)CC(=O)CSc1ncnc2c1nnn2-c1ccc(OC)cc1` gave TDP2 absorb 1, GSTO1 inh 3, PAD4 inh -2, PRMT1 inh 62*, CTSL1 counter 4 and PRMT1 inh conf 79*.
CC(=O)Nc1ccc(S[C@@H](CCN2CC[C@H](C(C)(C)C)CCC2=O)c2ccccc2)cc1 was read as TDP2 absorb -6, PAD4 inh 12, PRMT1 inh 45* and PRMT1 inh conf 61*.
CC(=O)Nc1cc(-c2ccccc2N(C)C)cn2c(-c3cccc(C(F)(F)F)c3)cnc12 was read as TDP2 absorb -9, PRMT1 inh 99* and PRMT1 inh conf 1.
`CCCCNC(=O)C1(C(=O)C2CC2)CC(C(=O)OCC)=NO1` (centres undefined) gave TDP2 absorb 8 and PRMT1 inh -5.
Screening O=S(=O)(C/C(=C/CO)S(=O)(=O)c1ccccc1)c1ccccc1 returned TDP2 absorb -18, GSTO1 inh -7, PAD4 inh 7, PRMT1 inh 29*, CTSL1 counter 3 and PRMT1 inh conf 7.
For O=c1[nH]c2c(s1)C=Nc1ccccc1N2 the results were TDP2 absorb 1, GSTO1 inh 20, PAD4 inh 7, PRMT1 inh 69*, CTSL1 counter 0 and PRMT1 inh conf 85*.
Screening O=C(NC1CCCCC1)c1ccc(-c2ccccc2)cc1 returned TDP2 absorb -2, GSTO1 inh -4, PAD4 inh 0, PRMT1 inh 42*, CTSL1 counter -1 and PRMT1 inh conf -6.
O=[N+]([O-])c1ccccc1-c1ccc(C(=S)N2CCCC2)o1 was read as TDP2 absorb 6, GSTO1 inh 5, PAD4 inh -2, PRMT1 inh 39*, CTSL1 counter 4 and PRMT1 inh conf 8.
Screening Nc1nc(Cl)nc2c1ncn2[C@@H]1O[C@H](CO)[C@@H](O)[C@@H]1F returned TDP2 absorb -5 and PRMT1 inh 1.
Clc1cccc(Cc2c(-c3ccco3)nc3c4ccccc4ccn23)c1 was read as TDP2 absorb -2, PRMT1 inh 25* and PRMT1 inh conf 9.
`COC(OC)c1nc(SCC(=O)Nc2cccc(Cl)c2)ncc1C(=O)O` gave TDP2 absorb 20, GSTO1 inh -18, PAD4 inh 3, PRMT1 inh 27*, CTSL1 counter 3 and PRMT1 inh conf 3.
CCOC(=O)c1c(-c2ccc(C)o2)csc1NC(=O)CSc1nnnn1-c1ccccc1 was read as TDP2 absorb -11, GSTO1 inh 6, PAD4 inh 0, PRMT1 inh 73*, CTSL1 counter 3 and PRMT1 inh conf 4.
`CC(C)C(=O)NC(c1cccs1)c1cc([N+](=O)[O-])c2cccnc2c1O` (centres undefined) gave GSTO1 inh -2, PAD4 inh -9 and CTSL1 counter 4.
`Cc1ccc(SC2CC(=O)N(c3ccc4c(c3)OCCO4)C2=O)cc1` (centres undefined) gave TDP2 absorb 0, GSTO1 inh -1, PAD4 inh -1, PRMT1 inh 36*, CTSL1 counter 0 and PRMT1 inh conf 26*.
O=C(CSc1nnc(-c2ccccc2)n1-c1ccc(Cl)cc1)Nc1ccccc1-c1ccccc1 was read as TDP2 absorb -16 and PRMT1 inh -2.
Screening C/C(C=NNC(=O)CSc1nnc(-c2ccccc2)n1-c1ccc(C)cc1)=C\c1ccco1 returned TDP2 absorb -1 and PRMT1 inh -2.
`CCOC(=O)[C@]12CCCCC/C=C\1N(Cc1ccc(OC)cc1)C(=O)[C@H]2CC(=O)NCc1ccc(OC)c(OC)c1` gave TDP2 absorb 8 and PRMT1 inh 4.
Screening Fc1cccc(Cc2c(-c3ccco3)nc3c4ccccc4ccn23)c1 returned TDP2 absorb -3, PRMT1 inh 30* and PRMT1 inh conf 10.
`O=S1(=O)c2ccc(Br)cc2OC[C@@H](Cc2ccccc2)N1Cc1cn(CCC2OCCO2)nn1` gave TDP2 absorb 14 and PRMT1 inh 0.
Cc1cccc(-n2c3nc(=O)[nH]c(=O)c-3cc3c(C)nn(-c4ccccc4)c32)c1C was read as TDP2 absorb 12, GSTO1 inh -1, PAD4 inh -1, PRMT1 inh -1 and CTSL1 counter 3.
CC(=O)NC1C(=O)N=C(SCC(=O)Nc2ccc(C(F)(F)F)cc2Cl)NC1=O (centres undefined) was read as TDP2 absorb -5, GSTO1 inh -23, PAD4 inh 0, PRMT1 inh 38*, CTSL1 counter -4 and PRMT1 inh conf 19.
